Where two headings read alike, the source gives them in different places.
Legend:
mouse corneal epithelium [1] = test: Corneal epithelial barrier function, fluorescein staining in vivo
[2] = tested on: human telomerase-immortalized corneal epithelial (hTCEpi) cells; test: MTT cell viability; type: cell-based; conditions: discussion summary
Procedure, shortened: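 hTCEpi (telomerase-immortalized human corneal epithelial) cells incubated 24 h with test peptide at 200 μg/ml (0.02% w/v), with a scrambled peptide as control. Viability was read by MTT assay.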

hTCEpi cells = test: TUNEL assay of DNA fragmentation; type: cell-based, human; conditions: 24-h incubation, Fig. S1B
red blood cells = test: Hemolysis; type: cell-based; conditions: for toxic effect on blood cells: discussion summary; for hemolysis (amount of hemoglobin released): vs untreated samples, Fig. S1C
mouse corneal epithelium [3] = test: Corneal wound healing; type: in vivo; conditions: 0.1% topical, 2.5 μg peptide three times within 24 h, 6 h and 24 h after wounding, vs saline and SC10, Fig. S1E
Procedure, shortened: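 C57BL/6J mice, both sexes, 10–12 wk, anesthetised i.p. with ketamine/dexmedetomidine, reversed with atipamezole. Central 2 mm corneal epithelium removed with blade. Wounds got topical saline or test peptide (2.5 μg) three times within 24 h. Defects stained with 0.38% fluorescein immediately, 6 h and 24 h post-injury; stained area measured. One cornea per mouse.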

[4] = tested on: thioglycolate-elicited mouse peritoneal neutrophils; test: LPS/LTA-induced cytokine secretion from neutrophils, ELISA; type: cell-based; conditions: for dose dependence of cytokine inhibition, neutrophils: 50, 100 or 200 μg/ml, 8 h, Fig. S2; for cytokine suppression at 24 h, neutrophils: 24 h post-ligand stimulation, Fig. S3
Procedure, shortened: (§1)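 C57BL/6J mice injected i.p. with 1 ml 3% thioglycolate. Peritoneal neutrophils collected day 1 (DMEM), macrophages day 3 (RPMI, 6 h adherence), both 2% FBS, 1x10⁵ cells/well after RBC lysis. Stimulated with P. aeruginosa LPS or S. aureus LTA (500 ng/ml); test peptide (50, 100 or 200 μg/ml) added 30 min before or after. Incubated 8 or 24 h, 37°C/5% CO₂. Supernatant IL-6, TNFα, G-CSF, CXCL1, CXCL2, CXCL10 measured by ELISA.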

[5] = tested on: thioglycolate-elicited mouse peritoneal macrophages; test: LPS/LTA-induced cytokine secretion from macrophages, ELISA; type: cell-based; conditions: for dose dependence of cytokine inhibition, macrophages: 50, 100 or 200 μg/ml, 8 h, Fig. S2; for cytokine suppression at 24 h, macrophages: 24 h post-ligand stimulation, Fig. S3
Procedure, shortened: as §1

[6] = tested on: cell surface/endosomal TLR3; test: media poly; type: cell-based, mouse; conditions: neutrophils, high-molecular-weight poly(I:C) 1 μg/ml added to media; Fig. 1D
Procedure, shortened: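 Thioglycolate-elicited mouse peritoneal neutrophils (collected day 1, DMEM/2% FBS) were stimulated with high-molecular-weight poly(I:C) (1 μg/ml) added to medium, alone or with test peptide, at 37°C/5% CO₂. Phospho-NFκB p65⁺ and phospho-IRF3⁺ cells were quantified by intracellular flow cytometry. Mean ± SD, N = 3 replicates.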

human MD2/TLR4 complex = test: MD2 blocking assay; type: binding; conditions: for inhibition of LPS binding to MD2/TLR4 beads (in words): 30-min preincubation, peptide 60 μM, FITC-LPS 1 μg/ml, Fig. 3A; for inhibition of LPS binding to MD2/TLR4 beads with soluble MD2: soluble MD2 1 μg/ml present during preincubation with peptide 60 μM, Fig. 3B
Procedure, shortened: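 Human MD2/TLR4-conjugated latex beads incubated with test peptide (60 μM), without or with soluble MD2 (1 μg/ml). Beads washed, then incubated with FITC-LPS (1 μg/ml). Percentage of LPS⁺ beads quantified by flow cytometry. Mean ± SEM, n = 3-5 independent experiments.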

[7] = tested on: TLR2, mouse peritoneal neutrophils; test: TLR2 endocytosis in neutrophils, flow cytometry; type: cell-based; conditions: peptide alone 200 μg/ml (LTA 500 ng/ml), 1 h; Fig. 4C
Procedure, shortened: (§2)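 Thioglycolate-elicited C57BL/6J peritoneal neutrophils (day 1) or adherent macrophages (day 3) incubated 1 h with test peptide alone. TLR2 localisation assessed by flow cytometry as cell-surface versus intracellular staining.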

[8] = tested on: TLR2, mouse peritoneal macrophages; test: TLR2 endocytosis in macrophages, flow cytometry; type: cell-based; conditions: peptide alone 200 μg/ml (LTA 500 ng/ml), 1 h; Fig. 4D
Procedure, shortened: as §2

[9] = tested on: amikacin-resistant P. aeruginosa keratitis isolate, mouse corneas; test: Prophylaxis of P. aeruginosa keratitis; type: in vivo; conditions: 0.1% (5 μg) topical once 30 min before infection; 24 h; P < 0.01; Fig. 5D, E
Procedure, shortened: (§3)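 C57BL/6J mice (both sexes, 10-12 wk), anesthetized with ketamine/dexmedetomidine i.p. One cornea per mouse, scarified with three 26g-needle abrasions. 5 μl test peptide (0.1% in saline, 5 μg) applied once, 30 min before amikacin-resistant P. aeruginosa 10⁵ CFU or S. aureus 10⁶ CFU. At 24 h: homogenate CFU on tryptic soy agar; collagenase-digested corneas analysed by flow cytometry for CD45⁺, Ly6B.2⁺F4/80⁻ and F4/80⁺ cells. n = 8-10, two experiments.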

S. aureus, mouse corneas [10] = test: Prophylaxis of S. aureus keratitis; type: in vivo; conditions: 0.1% (5 μg) topical once 30 min before 10^6 CFU, 24 h; for bacterial burden, S. aureus prophylaxis: Fig. 5H; for immune cell infiltration, S. aureus prophylaxis: Fig. 5I, J
Procedure, shortened: as §3

[11] = tested on: amikacin-resistant P. aeruginosa, mouse corneas; test: Treatment of established P. aeruginosa keratitis; type: in vivo; conditions: for total leukocytes, neutrophils and macrophages, P. aeruginosa treatment: 3 times daily, as early as one day post-treatment, Fig. 6C-F; for disease severity over the 3-day treatment course, P. aeruginosa: 5 μg in liposomes topical 3 times daily
Procedure, shortened: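 Scarified C57BL/6J corneas (one per mouse) inoculated with amikacin-resistant P. aeruginosa (10⁵ CFU). From 24 h post-infection: test peptide in phosphatidylcholine/stearylamine/cholesterol liposomes (5 μg in 5 μl), or liposome vehicle, applied topically three times daily for 1 or 3 days. Blinded 0-16 clinical score from four opacity/epithelial features. Corneal CD45⁺ leukocytes, Ly6B.2⁺F4/80⁻ neutrophils and F4/80⁺ macrophages counted by flow cytometry.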

S. aureus, mouse corneas [12] = test: Treatment of established S. aureus keratitis; type: in vivo; conditions: for infectious load, S. aureus treatment: 5 μg in liposomes, 3 times daily, Fig. 7G
Procedure, shortened: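 C57BL/6J mice, both sexes, 10–12 wk. Corneas scarified with three 26g needle abrasions, inoculated with S. aureus 10⁶ CFU. From 24 h post-infection, 5 μg test peptide in 5 μl liposome mix (phosphatidylcholine/stearylamine/cholesterol) or liposome vehicle given topically three times daily for 1 or 3 days. Blinded daily scoring of four features (0–4 each, total 0–16). Endpoint CFU from corneal homogenates plated on tryptic soy agar.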

Pseudomonas aeruginosa = conditions: ref [20]; cited from earlier work
[13] = ref [20]; cited from earlier work
immune cells [14] = test: Toxic effect on immune cells; conditions: discussion summary
MD2/TLR4 complex = test: LPS displacement assay; type: binding, human; conditions: 60 μM, 30 min; Fig. 3E
Procedure, shortened: (§4)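 Beads conjugated with human MD2/TLR4 complex or TLR2 were preincubated with FITC-LPS or FITC-LTA (1 μg/ml) respectively, PBS-washed, then mixed with test peptide (60 μM). Percentage of ligand-positive beads was measured by flow cytometry. Mean ± SEM, n = 3-5 independent experiments.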

TLR2 = test: LTA displacement assay; type: binding, human; conditions: 60 μM, 30 min; Fig. 3F
Procedure, shortened: as §4

bacteria = conditions: high-salt media; ref [49], [50]; cited from earlier work
[15] = ref [49], [50]; cited from earlier work
immune cells [16] = tested on: immune cells
Staphylococcus aureus = conditions: ref [20]; cited from earlier work
[17] = ref [20]; cited from earlier work; remark: listed apart in the source

Substance	toxic effect on corneal epithelial cells [2]	apoptosis (hTCEpi cells)	toxic effect on blood cells (red blood cells)	hemolysis (amount of hemoglobin released) (red blood cells)	corneal barrier function, fluorescein staining (mouse corneal epithelium [1]; mouse, in vivo)	barrier restoration after wounding (re-epithelialization) (mouse corneal epithelium [3])	dose dependence of cytokine inhibition, neutrophils [4]	cytokine suppression at 24 h, neutrophils [4]	dose dependence of cytokine inhibition, macrophages [5]	cytokine suppression at 24 h, macrophages [5]	inhibition of LPS binding to MD2/TLR4 beads (in words) (human MD2/TLR4 complex)	inhibition of LPS binding to MD2/TLR4 beads with soluble MD2 (human MD2/TLR4 complex)	TLR2 internalization, neutrophils [7]	TLR2 internalization, macrophages [8]	infiltrated leukocytes, neutrophils and macrophages, P. aeruginosa prophylaxis [9]	bacterial burden, S. aureus prophylaxis (S. aureus, mouse corneas [10])	immune cell infiltration, S. aureus prophylaxis (S. aureus, mouse corneas [10])	total leukocytes, neutrophils and macrophages, P. aeruginosa treatment ([11]; 5 μg in liposomes)	infectious load, S. aureus treatment (S. aureus, mouse corneas [12])	disease severity over the 3-day treatment course, P. aeruginosa ([11]; Fig. 6A, B)	also measured
Benzalkonium chloride [BAK, reference compound]																					corneal barrier function, fluorescein staining (mouse corneal epithelium [1]; mice, one topical application at 0.1% in saline, Fig. S1D): high degree of fluorescein penetration
GGLSSVGGGS [KAMP10]	no detectable toxic effect	did not induce apoptosis	no detectable toxic effect	no difference from the baseline of untreated samples	remained stain-free	substantially accelerated	dose-dependent	effective suppression	dose-dependent	effective suppression	effectively inhibited subsequent LPS binding	inhibitory effect was abolished	triggered internalization of TLR2	triggered internalization of TLR2	significantly reduced	alleviated	alleviated	substantially reduced	substantially reducing the infectious load		p65 and IRF3 phosphorylation, media poly(I:C) [6]: inhibited p65 and IRF3 phosphorylation; relative effect on disease severity, P. aeruginosa treatment ([11]; KAMP10 vs KAMP18C, 5 μg in liposomes, 1 DAT, Fig. 6A, B): effect more prominent; bactericidal mechanism, P. aeruginosa (Pseudomonas aeruginosa): perforated Pseudomonas aeruginosa membrane; binding affinity for LPS [13]: modest binding affinity; toxic effect on immune cells (immune cells [14]): no detectable toxic effect
GLSGVGSGSG [SC10, reference compound]					stain-free similarly to the SC10- or saline-treated controls	in contrast to saline and SC10					but not SC10, effectively inhibited									severity progression or lack of improvement	displacement of LPS from MD2/TLR4 beads (in words) (MD2/TLR4 complex): as opposed to SC10; displacement of LTA from TLR2 beads (in words) (TLR2): as opposed to SC10
LL-37																				severity progression or lack of improvement	bactericidal activity of LL-37 (bacteria): characterized bactericidal activities in high-salt media; LPS- and LTA-neutralizing activity [15]: known LPS- and LTA-neutralizing activities
RAIGGGLSSVGGGSSTIK [KAMP18C]	no detectable toxic effect	did not induce apoptosis	no detectable toxic effect	no difference from the baseline of untreated samples	remained stain-free	substantially accelerated	dose-dependent	effective suppression	dose-dependent	effective suppression	effectively inhibited subsequent LPS binding	inhibitory effect was abolished	triggered internalization of TLR2	triggered internalization of TLR2	significantly reduced	alleviated	alleviated	substantially reduced	substantially reducing the infectious load		relative effect on disease severity, S. aureus treatment (S. aureus, mouse corneas [12]; KAMP18C vs KAMP10, 5 μg in liposomes, Fig. 7A, B): more effective against S. aureus infection; toxic effect on immune cells (immune cells [16]): no detectable toxic effect; bactericidal mechanism, S. aureus (Staphylococcus aureus): caused major damage to the cell envelope of Staphylococcus aureus; binding affinity for LTA [17]: modest binding affinity

— paper PMC10173409 (Science translational medicine, 2023)
